Data: PMC5800424 (Molecular carcinogenesis, 2016)

What was measured:
MIA PaCa-2 = test: MTT proliferation assay, MIA PaCa-2 cells; format: cell-based; details: Homo sapiens, MIA PaCa-2, 24 h; for IC20: read-out: Approx. IC20; for IC50: read-out: Approx. IC50
In short: (§1)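 Cells were seeded at 4 × 10^3/well in 96-well plates and dosed 24 h later with graded concentrations of test compound for 24 h, with DMSO solvent control. Proliferation was read by modified MTT assay and approximate IC20/IC50 reported; triplicates, three independent experiments. Culture media, all at 37°C/5% CO2, were: BxPC-3 and Capan-2 RPMI/10% FBS; MIA PaCa-2 high-glucose DMEM/10% FBS/5% horse serum; PANC-1 DMEM/10% FBS; HPNE HPNE base medium/5% FBS/EGF.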

HPNE = test: MTT proliferation assay, HPNE cells; format: cell-based; details: Homo sapiens, 24 h; for IC20: read-out: Approx. IC20; for IC50: read-out: Approx. IC50
In short: as §1

BxPC-3 = test: MTT proliferation assay, BxPC-3 cells; format: cell-based; details: Homo sapiens, BXPC-3, 24 h; for IC20: read-out: Approx. IC20; for IC50: read-out: Approx. IC50
In short: as §1

PANC-1 = test: MTT proliferation assay, PANC-1 cells; format: cell-based; details: Homo sapiens, PANC-1, 24 h; for IC20: read-out: Approx. IC20; for IC50: read-out: Approx. IC50
In short: as §1

Capan-2 [1] = test: MTT proliferation assay, Capan-2 cells; format: cell-based; details: Homo sapiens, Capan-2, 24 h; for IC20: read-out: Approx. IC20; for IC50: read-out: Approx. IC50
In short: as §1

p105 = test: Immunoblot analysis of p105; format: cell-based, human; details: MIA PaCa-2; 24h; GEM 0.5 μM alone or with Nx 20 μg/mL
In short: (§2)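 MIA PaCa-2 cells were exposed for 24 h to medium alone, test extract (20 μg/mL), nucleoside drug (0.5 μM), or both. They were lysed in 2x SDS buffer with protease and phosphatase inhibitors, run on 10% SDS-PAGE and transferred to nitrocellulose. Blocking was 1 h at RT in 5% milk or 5% BSA/TBST, primary antibody 2 h at RT, then HRP secondary 1 h. Detection was ECL; blots are representative of three independent experiments.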

p50 = test: Immunoblot analysis of p50; format: cell-based, human; details: MIA PaCa-2; 24h; GEM 0.5 μM alone or with Nx 20 μg/mL
In short: as §2

phospho-p65 (pp65) = test: Immunoblot analysis of pp65; format: cell-based, human; details: MIA PaCa-2; 24h; GEM 0.5 μM alone or with Nx 20 μg/mL
[2] = tested on: GEM-resistant Capan-2 (GRC) cells; test: Proliferation assay, GEM-resistant Capan-2; format: cell-based, human; details: 24h
In short: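 The resistant Capan-2 line was derived by stepwise nucleoside drug exposure: 5 μM for 4 days, 5 μM for 1 week, 7.5 μM for 1 week, each followed by drug-free recovery, then 10 μM for 4 months. It was kept in RPMI/10% FBS plus drug. Resistant and parental cells were treated with graded doses for 24 h, and proliferation was read by MTT; triplicates, three independent experiments.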

Capan-2 [3] = test: Annexin V apoptosis assay, Capan-2; format: cell-based, human; details: 24h, Nx 50 μg/mL, GEM 0.5 μM, alone or in combination
[4] = tested on: GEM-resistant BxPC-3 (GRB) cells; test: Proliferation assay, GEM-resistant BxPC-3; format: cell-based, human; details: 24h

IC50 (MIA PaCa-2) [mg/L] | IC50 (BxPC-3) [mg/L] | IC50 (PANC-1) [mg/L] | SMILES | IC20 (MIA PaCa-2) [mg/L] | IC20 (HPNE) [mg/L] | IC50 (HPNE) [mg/L] | IC20 (BxPC-3) [mg/L] | IC20 (PANC-1) [mg/L] | IC20 (Capan-2 [1]) [mg/L] | IC50 (Capan-2 [1]) [mg/L] | levels of p105 (p105) | levels of p50 (p50) | levels of pp65 (phospho-p65 (pp65)) | proliferation of GRC cells compared to WT parental Capan-2 [2] | apoptosis induction (Annexin V) (Capan-2 [3]) | proliferation of GRB cells compared to WT parental BxPC-3 [4]
~30 | ~25 | ~5 | CCCCC[N+]12CCc3cc4c(cc3C1Cc1ccc(OC)c(OC)c1C2)OCO4.[Cl-] (centres unmarked) [Ber 2-4, 9,10-dimethoxy-7-pentyl-5,6,7,8,13,13a-hexahydro-[1,3]dioxolo[4,5-g]isoquinolino[3,2-a]isoquinolin-7-ium chloride] | ~10 | ~25 | ~75 | ~5 | ~1 | ~5 | ~75 | – | – | – | – | – | –
~20 | – | ~50 | COc1ccc2c(c1OC)C[N+]1(Cc3ccc(Br)cc3)CCc3cc4c(cc3C1C2)OCO4.[Br-] (centres unmarked) [Ber 2-8, 7-(4-bromobenzyl)-9,10-dimethoxy-5,6,7,8,13,13a-hexahydro-[1,3]dioxolo[4,5-g]isoquinolino[3,2-a]isoquinolin-7-ium bromide] | ~5 | ~25 | ~50 | – | ~5 | – | – | – | – | – | – | – | –
~25 | ~25 | ~50 | COc1ccc2cc3[n+](cc2c1OC)CCc1cc2c(cc1-3)OCO2 [Berberine] | ~5 | ~5 | ~75 | ~5 | ~2.5 | ~5 | ~75 | – | – | – | – | – | –
– | – | – | Nc1ccn([C@@H]2O[C@H](CO)[C@@H](O)C2(F)F)c(=O)n1 [GEM, gemcitabine] | – | – | – | – | – | – | – | induced | induced | induced | significantly higher level of tolerance | did not observe Annexin positive cells | significantly higher level of tolerance
